Calls of active or inactive are those of the source.
How the values were obtained:
D283 Med [1] = test: Induction of cell cycle arrest in human D283 Med cells assessed as accumulation of cells at G1 phase at 300 nM incubated for 48 hrs by flow cytometry analysis (reference value: 23.47 +/- 0.29%); assay type: functional
Daoy [2] = test: Induction of senescence in human Daoy cells assessed as decrease in phosphorylated RB protein expression at 300 nM by immunoblot analysis; assay type: functional, cell-based
Summary of the method: (§1)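 Protein lysates prepared in RIPA buffer with protease inhibitors. Standard western blot with HRP-conjugated secondary antibodies and chemiluminescent detection.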

D425 Med = test: Induction of cell cycle arrest in human D425 Med cells assessed as accumulation of cells at G1 phase at 300 nM incubated for 48 hrs by flow cytometry analysis (reference value: 33.715 +/- 0.495%); assay type: functional
Daoy [3] = test: Induction of senescence in human Daoy cells assessed as increase in beta-galactosidase level at 75 to 300 nM measured after 7 days by staining based analysis; assay type: functional, cell-based; settings: dose 75-300 nM, time 7.0 day
Summary of the method: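 Daoy cells treated with 75 or 300 nM drug or DMSO. Senescence-associated β-galactosidase staining performed after 7 days. Positive cells counted per high power field.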

Daoy [4] = test: Downregulation of CRIP1 gene expression in human Daoy cells at 300 nM by GSEA method; assay type: functional, cell-based
Summary of the method: (§2)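 Daoy cells treated with DMSO or 300 nM drug. RNA extracted and hybridized to Affymetrix HG-ST2.0 arrays. Analysis in R/Bioconductor with gene set enrichment analysis. Regulated transcripts defined as p < 0.05, FDR < 0.05, fold change < 0.67 (down) or > 1.5 (up).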

[5] = biological target: Bromodomain-containing protein 4 (Homo sapiens) (UniProt O60885); settings: D283 Med, dose 300.0 nM
[6] = biological target: Bromodomain-containing protein 4 (Homo sapiens) (UniProt O60885); settings: Daoy, dose 300.0 nM
D283 Med [7] = test: Induction of cell cycle arrest in human D283 Med cells assessed as S phase cells at 300 nM incubated for 48 hrs by flow cytometry analysis (reference value: 19.88 +/- 1.26 %); assay type: functional
D283 Med [8] = test: Antiproliferative activity in human D283 Med cells assessed as inhibition of cell growth at 300 nM by flow cytometry analysis; assay type: functional, cell-based
Summary of the method: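 ViaCount flow cytometric cell count. Cells seeded in medium, DMSO or drug added 24 h later, cultured a further 48 h. Cells then pelleted, washed, stained with Viacount reagent and counted on a Guava cytometer. Vehicle control DMSO.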

Daoy [9] = test: Induction of senescence in human Daoy cells assessed as increase in p21 protein expression at 300 nM by immunoblot analysis; assay type: functional, cell-based; summary of the method: as §1
Daoy [10] = test: Downregulation of IFRD1 gene expression in human Daoy cells at 300 nM by GSEA method; assay type: functional, cell-based; summary of the method: as §2
Daoy [11] = test: Induction of senescence in human Daoy cells assessed as increase in p27 mRNA expression at 300 nM by RT-qPCR analysis; assay type: functional, cell-based
Summary of the method: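 Cells treated with 300 nM drug or DMSO. p16, p21 and p27 mRNA measured by TaqMan qPCR with ΔΔCt quantitation, in triplicate.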

Daoy [12] = test: Antiproliferative activity in human Daoy cells assessed as inhibition of cell growth measured upto 120 hrs by xCELLigence system; assay type: functional, cell-based; settings: dose 0.1-1 µM
Summary of the method: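 Real-time impedance growth monitoring (xCELLigence, E-Plate 96). 1000 cells/well plated, DMSO or drug at varying concentrations added 24 h later, growth recorded continuously over time.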

D458 Med [13] = test: Inhibition of colony formation in human D458 Med cells at 100 to 300 nM incubated for 8 to 11 days by NBT staining based methyl cellulose colony growth assay; assay type: functional, cell-based; settings: dose 100-300 nM, time 8-11 day
Summary of the method: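 500 cells/well suspended in DMEM with methyl cellulose (1.3% final) containing 150 or 300 nM drug or DMSO, plated in triplicate. Colonies formed over 8–11 days, then stained with NBT (1 mg/ml) for 24 h at 37 °C. Colonies of ≥50 cells counted.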

D458 Med [14] = test: Induction of cell cycle arrest in human D458 Med cells assessed as S phase cells at 300 nM incubated for 48 hrs by flow cytometry analysis (reference value: 43.54 +/- 3.48%); assay type: functional

Cc1sc2c(c1C)C(c1ccc(Cl)cc1)=N[C@@H](CC(=O)OC(C)(C)C)c1nnc(C)n1-2
14.093%: Activity (D283 Med [7])
30.373%: Activity (D283 Med [1])
39.393%: Activity (D425 Med)
active: Activity (Daoy [2]) | Activity (Daoy [3]) | Activity (Daoy [4]) | inhibition [5] | inhibition [6] | Activity (D283 Med [8]) | Activity (Daoy [9]) | Activity (Daoy [10]) | Activity (Daoy [11]) | Activity (Daoy [12]) Dose-Dependent Effect | inhibition (D458 Med [13])
26.58%: Activity (D458 Med [14])

Source: ChEMBL document CHEMBL5653617, “Inhibition of BRD4 attenuates tumor cell self-renewal and suppresses stem cell signaling in MYC driven medulloblastoma” (Oncotarget, 2014)
